Reference: ChEMBL document CHEMBL3244400, “Synthesis of 3,4-dihydro-4-oxothieno[2,3-d]pyrimidine-2-carboxylates, a new series of orally active antiallergy agents” (J Med Chem, 1979)

Tests used:
Type in all cases: functional
[1] = tested on: Rattus norvegicus; experiment: Inhibition of egg albumin-induced allergic bronchospasm in sensitized, spontaneously breathing and anesthesized Harlan-Wistar rat assessed as drop in mean arterial blood pressure at 1.56 mg/kg administered intraduodenally 15 min prior to antigen challenge (reference value: 46.3 +/- 3.5 %); conditions: route intraduodenal
Method in brief: (§1)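 Male Harlan-Wistar rats (225–275 g) were sensitized with EA im (1 mg/rat) plus pertussis vaccine ip. After 13–15 days they were urethane-anesthetized (1.5 g/kg ip). Drug was given intraduodenally in methocel or iv in saline, then EA 2 mg/rat iv. Pulmonary ventilation pressure and mean arterial pressure were recorded. Individual responses were compared with a separate vehicle-control group mean; 4–15 rats/group.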

[2] = tested on: Rattus norvegicus; experiment: Inhibition of egg albumin-induced allergic bronchospasm in sensitized, spontaneously breathing and anesthesized Harlan-Wistar rat assessed as drop in pulmonary arterial blood pressure at 50 mg/kg administered intraduodenally 15 min prior to antigen challenge (reference value: 32.2 +/- 4.7 %); conditions: route intraduodenal; method in brief: as §1
[3] = tested on: Rattus norvegicus; experiment: Inhibition of egg albumin-induced allergic bronchospasm in sensitized, spontaneously breathing and anesthesized Harlan-Wistar rat assessed as inhibition of control allergic hypotension response at 3.125 mg/kg administered intraduodenally 15 min prior to antigen challenge; conditions: route intraduodenal; method in brief: as §1
[4] = tested on: Rattus norvegicus; experiment: Inhibition of egg albumin-induced allergic bronchospasm in sensitized, spontaneously breathing and anesthesized Harlan-Wistar rat assessed as drop in mean arterial blood pressure at 12.5 mg/kg administered intraduodenally 15 min prior to antigen challenge (reference value: 46.3 +/- 3.5 %); conditions: route intraduodenal; method in brief: as §1
[5] = tested on: Rattus norvegicus; experiment: Inhibition of egg albumin-induced allergic bronchospasm in sensitized, spontaneously breathing and anesthesized Harlan-Wistar rat assessed as inhibition of control allergic hypotension response at 12.5 mg/kg administered intraduodenally 15 min prior to antigen challenge; conditions: route intraduodenal; method in brief: as §1
[6] = tested on: Rattus norvegicus; experiment: Inhibition of egg albumin-induced allergic bronchospasm in sensitized, spontaneously breathing and anesthesized Harlan-Wistar rat assessed as drop in pulmonary arterial blood pressure at 6.25 mg/kg administered intraduodenally 15 min prior to antigen challenge (reference value: 32.2 +/- 4.7 %); conditions: route intraduodenal; method in brief: as §1
[7] = tested on: Rattus norvegicus; experiment: Inhibition of egg albumin-induced allergic bronchospasm in sensitized, spontaneously breathing and anesthesized Harlan-Wistar rat assessed as drop in mean arterial blood pressure at 6.25 mg/kg administered intraduodenally 15 min prior to antigen challenge (reference value: 46.3 +/- 3.5 %); conditions: route intraduodenal; method in brief: as §1
[8] = tested on: Rattus norvegicus; experiment: Inhibition of egg albumin-induced allergic bronchospasm in sensitized, spontaneously breathing and anesthesized Harlan-Wistar rat assessed as inhibition of control allergic bronchospasm response at 1.56 mg/kg administered intraduodenally 15 min prior to antigen challenge; conditions: route intraduodenal; method in brief: as §1
[9] = tested on: Rattus norvegicus; experiment: Inhibition of egg albumin-induced allergic bronchospasm in sensitized, spontaneously breathing and anesthesized Harlan-Wistar rat assessed as drop in mean arterial blood pressure at 50 mg/kg administered intraduodenally 15 min prior to antigen challenge (reference value: 46.3 +/- 3.5 %); conditions: route intraduodenal; method in brief: as §1
[10] = tested on: Rattus norvegicus; experiment: Inhibition of egg albumin-induced allergic bronchospasm in sensitized, spontaneously breathing and anesthesized Harlan-Wistar rat assessed as inhibition of control allergic bronchospasm response at 3.125 mg/kg administered intraduodenally 15 min prior to antigen challenge; conditions: route intraduodenal; method in brief: as §1
[11] = tested on: Rattus norvegicus; experiment: Inhibition of egg albumin-induced allergic bronchospasm in sensitized, spontaneously breathing and anesthesized Harlan-Wistar rat assessed as drop in pulmonary arterial blood pressure at 1.56 mg/kg administered intraduodenally 15 min prior to antigen challenge (reference value: 32.2 +/- 4.7 %); conditions: route intraduodenal; method in brief: as §1
[12] = tested on: Rattus norvegicus; experiment: Inhibition of egg albumin-induced allergic bronchospasm in sensitized, spontaneously breathing and anesthesized Harlan-Wistar rat assessed as inhibition of control allergic hypotension response at 50 mg/kg administered intraduodenally 15 min prior to antigen challenge; conditions: route intraduodenal; method in brief: as §1
[13] = tested on: Rattus norvegicus; experiment: Inhibition of egg albumin-induced allergic bronchospasm in sensitized, spontaneously breathing and anesthesized Harlan-Wistar rat assessed as inhibition of control allergic hypotension response at 6.25 mg/kg administered intraduodenally 15 min prior to antigen challenge; conditions: route intraduodenal; method in brief: as §1
[14] = tested on: Rattus norvegicus; experiment: Inhibition of egg albumin-induced allergic bronchospasm in sensitized, spontaneously breathing and anesthesized Harlan-Wistar rat assessed as drop in pulmonary arterial blood pressure at 3.125 mg/kg administered intraduodenally 15 min prior to antigen challenge (reference value: 32.2 +/- 4.7 %); conditions: route intraduodenal; method in brief: as §1
[15] = tested on: Rattus norvegicus; experiment: Inhibition of egg albumin-induced allergic bronchospasm in sensitized, spontaneously breathing and anesthesized Harlan-Wistar rat assessed as inhibition of control allergic bronchospasm response at 12.5 mg/kg administered intraduodenally 15 min prior to antigen challenge; conditions: route intraduodenal; method in brief: as §1
[16] = tested on: Rattus norvegicus; experiment: Inhibition of egg albumin-induced allergic bronchospasm in sensitized, spontaneously breathing and anesthesized Harlan-Wistar rat assessed as drop in pulmonary arterial blood pressure at 12.5 mg/kg administered intraduodenally 15 min prior to antigen challenge (reference value: 32.2 +/- 4.7 %); conditions: route intraduodenal; method in brief: as §1
[17] = tested on: Rattus norvegicus; experiment: Inhibition of egg albumin-induced allergic bronchospasm in sensitized, spontaneously breathing and anesthesized Harlan-Wistar rat assessed as inhibition of control allergic bronchospasm response compound administered intraduodenally 15 min prior to antigen challenge; method in brief: as §1
[18] = tested on: Rattus norvegicus; experiment: Inhibition of egg albumin-induced allergic bronchospasm in sensitized, spontaneously breathing and anesthesized Harlan-Wistar rat assessed as inhibition of control allergic bronchospasm response at 6.25 mg/kg administered intraduodenally 15 min prior to antigen challenge; conditions: route intraduodenal; method in brief: as §1
[19] = tested on: Rattus norvegicus; experiment: Inhibition of egg albumin-induced allergic bronchospasm in sensitized, spontaneously breathing and anesthesized Harlan-Wistar rat assessed as drop in mean arterial blood pressure at 3.125 mg/kg administered intraduodenally 15 min prior to antigen challenge (reference value: 46.3 +/- 3.5 %); conditions: route intraduodenal; method in brief: as §1
[20] = tested on: Rattus norvegicus; experiment: Inhibition of egg albumin-induced allergic bronchospasm in sensitized, spontaneously breathing and anesthesized Harlan-Wistar rat assessed as inhibition of control allergic hypotension response compound administered intraduodenally 15 min prior to antigen challenge; conditions: in the assay text read “bronchospasm response” for “hypotension response”; method in brief: as §1
[21] = tested on: Rattus norvegicus; experiment: Inhibition of egg albumin-induced allergic bronchospasm in sensitized, spontaneously breathing and anesthesized Harlan-Wistar rat assessed as inhibition of control allergic hypotension response at 1.56 mg/kg administered intraduodenally 15 min prior to antigen challenge; conditions: route intraduodenal; method in brief: as §1
[22] = tested on: Rattus norvegicus; experiment: Inhibition of egg albumin-induced allergic bronchospasm in sensitized, spontaneously breathing and anesthesized Harlan-Wistar rat assessed as inhibition of control allergic bronchospasm response at 50 mg/kg administered intraduodenally 15 min prior to antigen challenge; conditions: route intraduodenal; method in brief: as §1
[23] = tested on: Mast cell; experiment: Inhibition of histamine release in Sprague-Dawley rat peritoneal mast cells at 20 uM after 10 mins by fluorimetry relative to control
Method in brief: (§2)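 Peritoneal lavage cells from male Sprague–Dawley rats (200–300 g) were sensitized for 2 h at 37 °C in rat anti-EA serum with heparin. Cells were resuspended in buffered HBSS and challenged with EA. Drug was added together with antigen. After 10 min incubation, histamine was measured fluorimetrically. % inhibition was calculated versus release without drug.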

[24] = tested on: Rattus norvegicus; experiment: Inhibition of egg albumin-induced allergic bronchospasm in sensitized, spontaneously breathing and anesthesized Harlan-Wistar rat assessed as inhibition of control allergic bronchospasm response at 2 mg/kg, iv administered 1 min prior to antigen challenge; method in brief: as §1
[25] = tested on: Rattus norvegicus; experiment: Inhibition of egg albumin-induced allergic bronchospasm in sensitized, spontaneously breathing and anesthesized Harlan-Wistar rat assessed as inhibition of control allergic hypotension response at 2 mg/kg, iv administered 1 min prior to antigen challenge; method in brief: as §1
[26] = tested on: Mast cell; experiment: Inhibition of histamine release in Sprague-Dawley rat peritoneal mast cells at 1.25 uM after 10 mins by fluorimetry relative to control; method in brief: as §2
[27] = tested on: Rattus norvegicus; experiment: Inhibition of egg albumin-induced allergic bronchospasm in sensitized, spontaneously breathing and anesthesized Harlan-Wistar rat assessed as drop in pulmonary arterial blood pressure at 2 mg/kg, iv administered 1 min prior to antigen challenge (reference value: 36.4 +/- 3.5 %); method in brief: as §1
[28] = tested on: Mast cell; experiment: Inhibition of histamine release in Sprague-Dawley rat peritoneal mast cells at 5 uM after 10 mins by fluorimetry relative to control; method in brief: as §2
[29] = tested on: Rattus norvegicus; experiment: Antiallergic activity against egg albumin-induced anaphylaxis in iv dosed sensitized rat compound administered 15 mins prior to antigen challenge as single dose by passive cutaneous anaphylaxis test
Method in brief: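 Male Sprague–Dawley or Wistar rats (100–150 g) were passively sensitized by two intradermal dilutions of rat anti-egg-albumin serum, which was mainly IgE and raised with EA im (10 mg/kg) plus killed pertussis vaccine iv. After 48 h, drug or vehicle was given. Rats were then challenged iv with EA plus Evans Blue (25 mg/kg each). Spot diameter was read 20–30 min later; ≥5 rats/compound. % inhibition was calculated versus control mean diameter.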

[30] = tested on: Rattus norvegicus; experiment: Inhibition of egg albumin-induced allergic bronchospasm in sensitized, spontaneously breathing and anesthesized Harlan-Wistar rat assessed as drop in mean arterial blood pressure at 2 mg/kg, iv administered 1 min prior to antigen challenge (reference value: 49.7+/- 1.9 %); method in brief: as §1

## CCCCCCc1sc2nc(C(=O)[O-])nc([O-])c2c1C.O.[Na+].[Na+]
[1]
  inhibition in vivo at 1.56 mg/kg: 63.8%
[2]
  inhibition in vivo at 50 mg/kg: 14%
[3]
  inhibition in vivo at 3.125 mg/kg: 15.4%
[4]
  inhibition in vivo at 12.5 mg/kg: 55.2%
[5]
  inhibition in vivo at 12.5 mg/kg: 0%
[6]
  inhibition in vivo at 6.25 mg/kg: 28%
[7]
  inhibition in vivo at 6.25 mg/kg: 38.4%
[8]
  inhibition in vivo at 1.56 mg/kg: 9.4%
[9]
  inhibition in vivo at 50 mg/kg: 45%
[10]
  inhibition in vivo at 3.125 mg/kg: 28.3%
[11]
  inhibition in vivo at 1.56 mg/kg: 42%
[12]
  inhibition in vivo at 50 mg/kg: 14%
[13]
  inhibition in vivo at 6.25 mg/kg: 28.8%
[14]
  inhibition in vivo at 3.125 mg/kg: 27.6%
[15]
  inhibition in vivo at 12.5 mg/kg: 41%
[16]
  inhibition in vivo at 12.5 mg/kg: 21.6%
[17]
  inhibition: Dose-dependent effect
[17]; intraduodenal
  ED50: 3.8 mg/kg
[18]
  inhibition in vivo at 6.25 mg/kg: 34.2%
[19]
  inhibition in vivo at 3.125 mg/kg: 47.6%
[20]
  inhibition: Dose-dependent effect
[20]; intraduodenal
  ED50: 3.8 mg/kg
[21]
  inhibition in vivo at 1.56 mg/kg: 0%
[22]
  inhibition in vivo at 50 mg/kg: 61.2%

## O=C([O-])c1cc(=O)c2c(OCC(O)COc3cccc4oc(C(=O)[O-])cc(=O)c34)cccc2o1.[Na+].[Na+] [CROMOLYN SODIUM]
[23]
  inhibition at 20 µM: 75%
[24]
  inhibition in vivo at 2 mg/kg: 63.8%
[25]
  inhibition in vivo at 2 mg/kg: 22.4%
[26]
  inhibition at 1.25 µM: 20%
[27]
  inhibition in vivo at 2 mg/kg: 13%
[28]
  inhibition at 5 µM: 50%
[29]
  ED50: 0.6 mg/kg
[30]
  inhibition in vivo at 2 mg/kg: 38.8%
